According to ChEMBL document CHEMBL4177752, “Discovery of Novel Schizocommunin Derivatives as Telomeric G-Quadruplex Ligands That Trigger Telomere Dysfunction and the Deoxyribonucleic Acid (DNA) Damage Response” (J Med Chem, 2018):
The source made the active and inactive calls. The rule behind the calls is not given here.

How the values were obtained:
Quadruplex DNA [1] = experiment: Stabilization of telomeric G-quadruplex DNA in human SiHa cells assessed as increase in phosphorylated p53 expression after 48 hrs by Western blot method; assay type: cell-based
How it was run: (§1)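 SiHa cells were treated with compound for 48 h and lysed in RIPA buffer. 20 µg protein was run on 10% SDS-PAGE and transferred to PVDF. Blots were blocked in 3% BSA, probed with primary antibodies (1:1,000, 4 °C 16 h) for p-ATR, p-CHK1 and p-P53, then secondaries (1:2,000, 2 h at room temperature).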

[2] = Binding affinity to hairpin duplex DNA (unknown origin) at 40 uM by SPR method
How it was run: (§2)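 SPR: biotinylated HTG21 or hairpin DNA (200 nM) was folded in 50 mM Tris-HCl pH 7.4 with 100 mM KCl and captured to about 1,000 RU on an NLC chip against a blank reference cell. Ligand at 0.625–40 µM was injected at 25 µL/min (400 s association, 300 s dissociation) at 25 °C. The chip was regenerated with 1 M KCl and blank sensorgrams were subtracted.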

Quadruplex DNA [3] = experiment: Binding affinity to HTG21 telomeric G-quadruplex DNA (unknown origin) by SPR method; assay type: nucleic-acid assay; how it was run: as §2
SiHa [4] = experiment: Antiproliferative activity against human SiHa cells after 48 hrs by MTT assay; assay type: functional, cell-based
How it was run: (§3)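 Cells seeded at 5.0×10^3 per well and exposed to a range of compound concentrations for 48 h. MTT (2.5 mg/mL solution) was then added for 4 h, formazan was dissolved in DMSO, and OD was read at 570 nm. HL-60 was grown in RPMI-1640 with 10% FBS, the other lines in DMEM with 10% FBS, at 37 °C and 5% CO2. Triplicates; IC50 taken from mean OD versus concentration curves.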

SiHa [5] = experiment: Antiproliferative activity against human SiHa cells after 90 hrs by RTCA method; assay type: functional, cell-based
How it was run: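 SiHa proliferation was followed by real-time cellular analysis during 90 h of compound treatment at several concentrations.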

Quadruplex DNA [6] = experiment: Stabilization of F21T telomeric G-quadruplex DNA (unknown origin) at 1 uM in presence of non-fluorescent duplex DNA ds26 by FRET assay; assay type: nucleic-acid assay
How it was run: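 Competition FRET: 0.2 µM F21T with 1 µM ligand, plus or minus unlabelled duplex ds26 at 3 µM (15-fold) or 10 µM (50-fold), in 10 mM Tris-HCl pH 7.4 with 60 mM KCl. Melting monitored at 470/530 nm over 37–99 °C.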

Quadruplex DNA [7] = experiment: Stabilization of F21T telomeric G-quadruplex DNA (unknown origin) assessed as change in melting temperature at 1 uM by FRET assay; assay type: nucleic-acid assay
How it was run: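 FRET melting: 0.2 µM F21T or F10T (FAM/TAMRA-labelled), with or without 1.0 µM ligand, in 10 mM Tris-HCl pH 7.4 with 60 mM KCl. Excitation 470 nm, emission 530 nm, read every 1 °C from 37–99 °C at 1 °C/min with a 30 s hold. ΔTm = Tm(DNA+ligand) − Tm(DNA).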

[8] = Inhibition of telomerase (unknown origin) by TRAP-LIG assay; design: species or system Homo sapiens
SiHa [9] = experiment: Cell cycle arrest in human SiHa cells assessed as accumulation at G2/M phase at 1 uM after 12 hrs by propidium iodide staining-based flow cytometric method; assay type: functional
How it was run: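 SiHa or U2OS cells (2.0×10^5 per well) were treated with compound or DMSO for 12 h, fixed in ice-cold 70% ethanol overnight, and stained with 50 µg/mL PI plus RNase A for 30 min at room temperature in the dark. 10,000 events were collected by flow cytometry to give the phase distribution.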

Quadruplex DNA [10] = experiment: Stabilization of telomeric G-quadruplex DNA in human SiHa cells assessed as increase in BG4 foci per nucleus at 2 uM after 24 hrs by DAPI staining-based immunofluorescence method relative to control; assay type: cell-based
How it was run: (§4)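 Cells were treated 24 h with 2 µM compound or 0.1% DMSO, then fixed (4% paraformaldehyde), permeabilized (0.5% Triton X-100) and blocked (5% goat serum). Staining used BG4 (80 ng/µL, 37 °C 3 h) with anti-FLAG, and/or γ-H2AX, TRF2 or POT1 antibodies at 4 °C overnight. Alexa 488/555 secondaries and DAPI followed. Foci or co-localized foci per nucleus were counted by confocal microscopy; mean ± SEM, two-tailed unpaired t test.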

SiHa [11] = experiment: Antiproliferative activity against human SiHa cells assessed as decrease in colony formation at 0.125 to 0.5 uM after 12 days by crystal violet staining-based assay; assay type: functional, cell-based
Mus musculus = experiment: Toxicity in BALB/C-nu/nu mouse xenografted with human SiHa cells assessed as decrease in body weight at 10 to 20 mg/kg, ip administered daily for 3 weeks measured everyday during compound dosing; assay type: organism-based; details: in vivo, 504 h
How it was run: (§5)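 SiHa cells (1×10^7 per 100 µL, serum-free DMEM) were injected subcutaneously. Grown tumors were divided into pieces and implanted into BALB/C-nu/nu mice. Caliper volume (1/2 × L × W²) and body weight were recorded daily; tumors were weighed at the end.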

Quadruplex DNA [12] = experiment: Stabilization of telomeric G-quadruplex DNA in human SiHa cells assessed as induction of telomere uncapping by measuring formation of anaphase bridge at 1 uM after 48 hrs by DAPI staining-based laser scanning microscopic method; assay type: cell-based
How it was run: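 SiHa cells were treated with 1 µM compound for 48 h, fixed in 2% formaldehyde/0.2% glutaraldehyde for 15 min, and stained with 2 µg/mL DAPI at 37 °C for 3 h. Confocal imaging followed. Anaphase-bridge frequency is the fraction of cells with bridges; at least 50 anaphase cells per experiment.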

HeLa = experiment: Antiproliferative activity against human HeLa cells after 48 hrs by MTT assay; assay type: functional, cell-based; how it was run: as §3
Quadruplex DNA [13] = experiment: Stabilization of telomeric G-quadruplex DNA in human SiHa cells assessed as increase in phosphorylated ATR expression after 48 hrs by Western blot method; assay type: cell-based; how it was run: as §1
Quadruplex DNA [14] = experiment: Stabilization of telomeric G-quadruplex DNA in human SiHa cells assessed as delocalization of POT1 from TRF2 foci at 2 uM after 24 hrs by DAPI staining-based double immunofluorescence method; assay type: cell-based; how it was run: as §4
SiHa [15] = experiment: Antitumor activity against human SiHa cells xenografted in BALB/C-nu/nu mouse assessed as tumor growth inhibition at 10 mg/kg, ip administered daily for 3 weeks measured post last dose relative to vehicle-treated control; assay type: functional; details: 504 h, read-out: TGI; how it was run: as §5
A549 = experiment: Antiproliferative activity against human A549 cells after 48 hrs by MTT assay; assay type: functional, cell-based; details: A549, 48 h; how it was run: as §3
U2OS = experiment: Induction of telomeric G-quadruplex DNA formation in human U2OS cells assessed as increase in co-localization of BG4/TRF2 foci per nucleus at 2 uM after 24 hrs by DAPI staining-based double immunofluorescence method; assay type: cell-based; how it was run: as §4

Activity [2]: inactive | Kd (Quadruplex DNA [3]): 8.1 µM | Activity (Quadruplex DNA [6]): Active | ΔTm (Quadruplex DNA [7]): 23.5 °C | IC50 [8]: 9.6 µM | IC50 (HeLa): 3.8 µM | IC50 (A549): 9.1 µM
SMILES: CN(C)CCCNc1cc2nc(/C=C3\C(=O)Nc4cc(N5CCN(C)CC5)ccc43)[nH]c(=O)c2cc1F
Activity (Quadruplex DNA [1]): Dose-dependent effect | IC50 (SiHa [4]): 2.8 µM | Activity (SiHa [5]): Dose-dependent effect | Activity (SiHa [9]): Active | fold change (FC) (Quadruplex DNA [10]): 2 | Activity (SiHa [11]): Active | Activity (Mus musculus): Non-Toxic | Activity (Quadruplex DNA [12]): Active | Activity (Quadruplex DNA [13]): Dose-dependent effect | Activity (Quadruplex DNA [14]): Active | inhibition in vivo at 10 mg/kg (SiHa [15]): 29% | Activity (U2OS): Active
